# According to ChEMBL document CHEMBL4145466, “Design, synthesis, and biological evaluation of novel combretastatin A-4 thio derivatives as microtubule targeting agents” (Eur J Med Chem, 2018):
# pIC50: −log10 of the molar value. The source made the active and inactive calls. The calls are words filed in the database; no cut-off is given here.
# Tests used:
# [1] = target: T1, Tubulin (Homo sapiens) (UniProt P68371+Q9H4B7+P0DPH7+P68366+Q13509+Q71U36+P04350+Q3ZCM7+P07437+P68363+Q9BQE3+Q6PEY2+Q13885+Q9BVA1+Q9BUF5); experiment: Inhibition of tubulin polymerization in human HeLa cells assessed as chromatin condensation at 1 uM after 24 hrs by Hoechst 33258 staining-based fluorescence microscopic analysis; format: cell-based
# In short: (§1)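 Cells seeded at 12.5 × 10^4 per well and exposed to 1 µM compound for 24 h. Nuclei were stained with Hoechst 33258 (10 µg/mL, 30 min, 37 °C), then fixed in 4% formaldehyde/PBS (15 min, RT). Cells were permeabilized with 1% Triton X-100, blocked with 2% BSA/PBS for 1 h, and incubated with anti-α-tubulin-FITC (1:50) overnight at 4 °C. Imaged by fluorescence microscopy.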
# [2] = test system: MDA-MB-231; experiment: Cell cycle arrest in human MDA-MB-231 cells assessed as accumulation of cells at G2/M phase at 0.1 to 1 uM after 24 hrs by propidium iodide staining-based FACS analysis; format: functional
# In short: (§2)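 Cells were seeded at 5 × 10^5 per well in DMEM with 10% FBS and left overnight, then exposed to 0.1, 0.5 or 1 µM for 24 h. DMSO served as the negative control and 50 nM camptothecin as the positive control. Cells were trypsinized, fixed in 70% ethanol for 30 min at 4 °C, stained with 50 µg/mL PI plus 100 µg/mL RNase A for 30 min in the dark, and analysed by flow cytometry. Results are mean ± SD of three experiments, compared by ANOVA with Dunnett's test.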
# [3] = target: T1, Tubulin (Homo sapiens); experiment: Inhibition of tubulin polymerization in human MDA-MB-231 cells assessed as micronuclei formation at 1 uM after 24 hrs by Hoechst 33258/FITC staining-based flow cytometric analysis; format: cell-based
# [4] = target: T1, Tubulin (Homo sapiens); experiment: Inhibition of tubulin polymerization in human HeLa cells assessed as perturbation in cytoskeleton structure at 1 uM after 24 hrs by Hoechst 33258/FITC staining-based flow cytometric analysis; format: cell-based
# [5] = Cytotoxicity against human CCD39Lu cells after 48 hrs by MTT assay; format: cell-based
# In short: (§3)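 Cells in DMEM with 10% FBS were plated at 2 × 10^4 per well and left overnight, then treated for 48 h at 0.6–20 µM (six concentrations) from 10 mM DMSO stocks. MTT was added for 2 h, and formazan was dissolved in DMSO and read at 570 nm. Viability was expressed as % of control, with IC50 taken from dose-response curves. Results are mean ± SD of three independent experiments.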
# [6] = test system: HaCaT; experiment: Cytotoxicity against human HaCaT cells after 48 hrs by MTT assay; format: cell-based; in short: as §3
# [7] = target: T1, Tubulin (Homo sapiens); experiment: Inhibition of tubulin polymerization in human A431 cells assessed as perturbation in cytoskeleton structure at 1 uM after 24 hrs by ELISA; format: cell-based
# [8] = target: T1, Tubulin (Homo sapiens); experiment: Inhibition of tubulin polymerization in human SKOV3 cells assessed as perturbation in cytoskeleton structure at 1 uM after 24 hrs by ELISA; format: cell-based
# [9] = target: T1, Tubulin (Homo sapiens); experiment: Inhibition of tubulin polymerization in human A431 cells assessed as micronuclei formation at 1 uM after 24 hrs by Hoechst 33258/FITC staining-based flow cytometric analysis; format: cell-based
# [10] = test system: HaCaT; experiment: Induction of apoptosis in human HaCaT cells assessed as increase in histone-associated DNA fragments in mononucleosomes after 24 hrs by ELISA; format: cell-based
# In short: (§4)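 Cells (2 × 10^4) were incubated for 24 h at 0.1, 0.5 or 1 µM, lysed and centrifuged. Supernatants went onto a streptavidin plate with anti-histone-biotin and anti-DNA-peroxidase for 2 h, followed by ABTS for 30 min and a reading at 405 nm. Nucleosome content was expressed as an enrichment factor, as mean ± SD of three experiments.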
# [11] = target: T1, Tubulin (Homo sapiens); experiment: Inhibition of tubulin polymerization in human MDA-MB-231 cells assessed as chromatin condensation at 1 uM after 24 hrs by Hoechst 33258 staining-based fluorescence microscopic analysis; format: cell-based; in short: as §1
# [12] = target: T1, Tubulin (Homo sapiens); experiment: Inhibition of tubulin polymerization in human MCF7 cells assessed as chromatin condensation at 1 uM after 24 hrs by Hoechst 33258 staining-based fluorescence microscopic analysis; format: cell-based; in short: as §1
# [13] = target: T1, Tubulin (Homo sapiens); experiment: Inhibition of tubulin polymerization in human MDA-MB-231 cells assessed as perturbation in cytoskeleton structure at 1 uM after 24 hrs by Hoechst 33258/FITC staining-based flow cytometric analysis; format: cell-based
# [14] = test system: SK-OV-3; experiment: Induction of apoptosis in human SKOV3 cells assessed as increase in histone-associated DNA fragments in mononucleosomes after 24 hrs by ELISA; format: functional, cell-based; in short: as §4
# [15] = target: T1, Tubulin (Homo sapiens); experiment: Inhibition of tubulin polymerization in human MDA-MB-231 cells assessed as micronuclei formation at 1 uM after 24 hrs by ELISA; format: cell-based
# [16] = test system: Tubulin; experiment: Inhibition of tubulin polymerization in human HaCaT cells assessed as micronuclei formation at 1 uM after 24 hrs by Hoechst 33258/FITC staining-based […]; format: cell-based; in short: as §1
# [17] = target: T1, Tubulin (Homo sapiens); experiment: Inhibition of tubulin polymerization in human HeLa cells assessed as perturbation in cytoskeleton structure at 1 uM after 24 hrs by ELISA; format: cell-based
# [18] = test system: SK-OV-3; experiment: Cell cycle arrest in human SKOV3 cells assessed as accumulation of cells at G2/M phase after 24 hrs by propidium iodide staining-based FACS analysis; format: functional; in short: as §2
# [19] = test system: MDA-MB-231; experiment: Induction of apoptosis in human MDA-MB-231 cells assessed as increase in histone-associated DNA fragments in mononucleosomes after 24 hrs by ELISA; format: functional, cell-based; in short: as §4
# [20] = test system: MDA-MB-231; experiment: Induction of apoptosis in human MDA-MB-231 cells assessed as increase in histone-associated DNA fragments in oligonucleosomes at 0.1 uM after 24 hrs by ELISA; format: functional, cell-based; in short: as §4
# [21] = test system: HeLa; experiment: Potency index, ratio of CA-4 IC50 to compound IC50 for cytotoxicity against human HeLa cells; format: functional
# [22] = test system: A-431; experiment: Induction of apoptosis in human A431 cells assessed as increase in histone-associated DNA fragments in mononucleosomes at 0.1 uM after 24 hrs by ELISA; format: functional, cell-based; in short: as §4
# [23] = test system: SK-OV-3; experiment: Induction of apoptosis in human SKOV3 cells assessed as increase in histone-associated DNA fragments in oligonucleosomes at 0.1 uM after 24 hrs by ELISA; format: functional, cell-based; in short: as §4
# [24] = test system: HeLa; experiment: Induction of apoptosis in human HeLa cells assessed as increase in histone-associated DNA fragments in mononucleosomes at 0.1 uM after 24 hrs by ELISA; format: functional, cell-based; in short: as §4
# [25] = test system: MCF7; experiment: Induction of apoptosis in human MCF7 cells assessed as increase in histone-associated DNA fragments in mononucleosomes at 0.1 uM after 24 hrs by ELISA; format: functional, cell-based; in short: as §4
# [26] = test system: A-431; experiment: Induction of apoptosis in human A431 cells assessed as increase in histone-associated DNA fragments in oligonucleosomes at 0.1 uM after 24 hrs by ELISA; format: functional, cell-based; in short: as §4
# [27] = test system: MCF7; experiment: Induction of apoptosis in human MCF7 cells assessed as increase in histone-associated DNA fragments in oligonucleosomes at 0.1 uM after 24 hrs by ELISA; format: functional, cell-based; in short: as §4
# [28] = test system: HeLa; experiment: Induction of apoptosis in human HeLa cells assessed as increase in histone-associated DNA fragments in oligonucleosomes at 0.1 uM after 24 hrs by ELISA; format: functional, cell-based; in short: as §4
# [29] = test system: MDA-MB-231; experiment: Induction of apoptosis in human MDA-MB-231 cells assessed as increase in histone-associated DNA fragments in mononucleosomes at 0.1 uM after 24 hrs by ELISA; format: functional, cell-based; in short: as §4
inhibition [4],inhibition [7],inhibition [8],inhibition [13],inhibition [17],Structure (SMILES),Activity [2],inhibition [3],pIC50 [5],pIC50 [6],inhibition [9],inhibition [15],inhibition (INH) [16],also measured
Active,Active,Active,Active,Active,COc1ccc(-c2ocnc2-c2cc(Br)c(OC)c(OC)c2)cc1SC,Active,Active,< 4.70,6.28,Active,Active,Active,inhibition [1]: Active; Activity [10]: Dose-dependent effect; inhibition [11]: Active; inhibition [12]: Active; Activity [14]: Dose-dependent effect; Activity [18]: Dose-dependent effect; Activity [19]: Dose-dependent effect
Active,Active,Active,Active,Active,COc1ccc(-c2ocnc2-c2cc(OC)c(SC)c(OC)c2)cc1O,Active,Active,< 4.70,6.49,Active,Active,Active,Activity [20]: Active; Ratio IC50 [21]: 10; Activity [22]: Active; Activity [23]: Active; Activity [24]: Active; Activity [25]: Active; Activity [26]: Active; Activity [27]: Active; Activity [28]: Active; Activity [29]: Active
